Data published in ChEMBL document CHEMBL2407055, “4-Substituted 2-Hydroxyisoquinoline-1,3(2H,4H)-diones as a Novel Class of HIV-1 Integrase Inhibitors” (ACS Med Chem Lett, 2013).
≈ marks a conversion by molar mass, not a printed value.

Key:
[1] = Cytotoxicity against human MT4 cells by MTT assay; type: cell-based
Method in brief: (§1)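 Anti-HIV-1 activity was measured in MT-4 cells. EC50 is the concentration that cuts HIV-1-induced cytopathic effect by 50%. CC50 is the concentration that lowers MT-4 cell viability by 50%. The therapeutic index is CC50/EC50.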

[2] = system: Human immunodeficiency virus 1; assay: Antiviral activity against HIV1 3B infected in human MT4 cells assessed as inhibition of virus-induced cytopathic effect by MTT assay; type: functional, organism-based; details: Human immunodeficiency virus 1, 3B; method in brief: as §1
[3] = molecular target: T1, Human immunodeficiency virus type 1 integrase (Human immunodeficiency virus 1, UniProt Q7ZJM1); assay: Inhibition of HIV1 integrase overall inhibition using 5'-digoxigenin-labeled 5'-GACCCTTTTAGTCAGTGTGGAAAATCTCTAGCAGT-3' as substrate after 1 hr by ELISA
[4] = molecular target: T1, Human immunodeficiency virus type 1 integrase; assay: Inhibition of strand transfer activity of HIV1 integrase using pre-cleaved oligonucleotide as substrate after 1 hr by ELISA
[5] = molecular target: T1, Human immunodeficiency virus type 1 integrase; assay: Inhibition of 3'-processing activity of HIV1 integrase using 32P-5'-TGTGGAAAATCTCTAGCAGT-3' and 5'-ACTGCTAGAGATTTTCCACA-3' as substrate after 1 hr by ELISA
[6] = Therapeutic index, ratio of CC50 for human MT4 cells to EC50 for HIV1 3B; type: cell-based; details: read-out: Ratio CC50/EC50; method in brief: as §1
[7] = n-octanol-PBS partition coefficient, log D of the compound at pH 7.4; type: physicochemical
[8] = Protein binding in human plasma; type: ADME, cell-free; details: read-out: PPB
[9] = molecular target: Human immunodeficiency virus type 1 reverse transcriptase (Human immunodeficiency virus 1, UniProt Q72547); assay: Inhibition of HIV1 recombinant reverse transcriptase RNase H activity after 10 mins
Method in brief: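 In vitro assay of RT-associated RNase H function. IC50 is the concentration giving 50% inhibition of RNase H activity.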

[10] = Aqueous solubility of the compound in PBS at pH 7.4; type: physicochemical
[11] = molecular target: T1, Human immunodeficiency virus type 1 integrase; assay: Inhibition of HIV1 integrase binding to LEDGF
[12] = molecular target: Human immunodeficiency virus type 1 integrase (Human immunodeficiency virus 1) (UniProt Q7ZJM1); assay: Ratio of IC50 for strand transfer activity of HIV1 integrase to IC50 for HIV1 integrase overall inhibition
Sequence of Human immunodeficiency virus type 1 integrase (Human immunodeficiency virus 1) (Q7ZJM1 as listed by the source): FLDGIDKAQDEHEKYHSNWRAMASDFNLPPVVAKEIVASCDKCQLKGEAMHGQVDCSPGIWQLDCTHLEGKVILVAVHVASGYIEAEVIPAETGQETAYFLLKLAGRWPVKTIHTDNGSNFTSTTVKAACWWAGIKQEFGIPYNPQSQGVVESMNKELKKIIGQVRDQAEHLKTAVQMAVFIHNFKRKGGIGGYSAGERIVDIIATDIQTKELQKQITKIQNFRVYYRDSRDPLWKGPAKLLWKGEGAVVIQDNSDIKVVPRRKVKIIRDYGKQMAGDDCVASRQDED

T1 sequence (Q7ZJM1 whole entry): as the sequence (Q7ZJM1 as listed by the source) above

Row | SMILES | IC50 [3] [µM] | IC50 [4] [µM] | IC50 [5] [µM] | logD [7] | fraction unbound [8] | IC50 [9] [µM] | solubility [10] [µM] | IC50 [11] [µM] | Ratio IC50 [12] | CC50 [1] [µM] | EC50 [2] [µM] | selectivity ratio [6]
1 | Cc1nnc(C(=O)NC(C)(C)c2nc(C(=O)NCc3ccc(F)cc3)c(O)c(=O)n2C)o1 |  |  |  |  |  |  |  |  |  | > 8 |  | 
2 | O=C(Nc1cccc(F)c1)C1C(=O)N(O)C(=O)c2ccccc21 (stereo not given) | 0.01 | 0.11 |  |  |  | 7.31 |  |  | 10 | 64 | 2.47 | 25.9
3 | O=C(NCCc1ccc(F)cc1)C1C(=O)N(O)C(=O)c2ccccc21 (stereo not given) | 0.03 | 0.2 |  |  |  |  |  |  |  | 124 | 5.08 | 24
4 | CN(C(=O)C1C(=O)N(O)C(=O)c2ccccc21)c1ccccc1 (stereo not given) | 5.21 | 5.6 |  |  |  |  |  |  |  | 107 | > 107 | 
5 | O=C1NC(=O)C(C(=O)NCc2ccc(F)cc2)c2ccccc21 (stereo not given) | 199 | 79 |  |  |  |  |  |  |  | > 250 | > 250 | 
6 | O=C(Nc1ccccc1)C1C(=O)N(O)C(=O)c2ccccc21 (stereo not given) | 0.31 | 0.73 |  |  |  |  |  |  |  | 106 | 4.95 | 21.3
7 | O=C(Nc1ccc(F)cc1)C1C(=O)N(O)C(=O)c2ccccc21 (stereo not given) | 0.8 | 1.12 |  |  |  |  |  |  |  | 114 | 1.75 | 65.4
8 | CN1C(=O)c2ccccc2C(C(=O)NCc2ccc(F)cc2)C1=O (stereo not given) | > 250 | > 250 |  |  |  |  |  |  |  | > 250 | > 250 | 

Now from value to compound, other results behind:

Row | IC50 [3] [µM] | IC50 [4] [µM] | IC50 [5] [µM] | logD [7] | fraction unbound [8] | IC50 [9] [µM] | solubility [10] [µM] | IC50 [11] [µM] | Ratio IC50 [12] | SMILES | CC50 [1] [µM] | EC50 [2] [µM] | selectivity ratio [6]
9 | 0.235 | 0.307 |  |  |  |  |  |  |  | COc1ccc(CNC(=O)C2C(=O)N(O)C(=O)c3ccccc32)cc1OC (stereo not given) | 125 | > 125 | 
10 | 0.056 | 0.099 | 0.06 | 0.56 | 0.001 | 0.36 | 190 (≈ 62.4 µg/mL) | > 100 |  | O=C(NCc1ccc(F)cc1)C1C(=O)N(O)C(=O)c2ccccc21 (stereo not given) | 202 | 2.34 | 86.3
11 | 0.076 | 0.084 |  |  |  | 14 |  |  |  | Cc1ccc(CNC(=O)C2C(=O)N(O)C(=O)c3ccccc32)cc1 (stereo not given) | > 125 | 5.7 | > 22
12 | 0.08 | 0.03 |  |  |  |  |  |  |  | O=C(NCc1ccccc1)C1C(=O)N(O)C(=O)c2ccccc21 (stereo not given) | 130 | 3.12 | 41.7
13 | 0.035 | 0.572 | 2.35 |  |  | 0.52 |  |  | 10 | O=C(NCc1ccc(O)cc1O)C1C(=O)N(O)C(=O)c2ccccc21 (stereo not given) | > 125 | 7.94 | > 16
14 | 0.02 | 0.277 | 1.58 |  |  | 16.6 |  |  | 10 | COc1ccc(NC(=O)C2C(=O)N(O)C(=O)c3ccccc32)cc1Cl (stereo not given) | 12.3 | 3.34 | 3.7
15 | 0.205 | 0.258 |  |  |  | 0.9 |  |  |  | O=C(NCc1ccc(O)c(O)c1)C1C(=O)N(O)C(=O)c2ccccc21 (stereo not given) | 11 | > 11 | 
16 | 0.495 | 0.126 |  |  |  | 3.85 |  |  |  | COc1ccc(CCNC(=O)C2C(=O)N(O)C(=O)c3ccccc32)cc1OC (stereo not given) | > 125 | 70.8 | > 1.8
17 | 0.035 | 0.254 |  |  |  | 0.63 |  |  | 10 | COc1ccc(CNC(=O)C2C(=O)N(O)C(=O)c3ccccc32)c(OC)c1 (stereo not given) | 60.4 | 9.24 | 6.5
18 | 1.19 | 1.03 |  |  |  |  |  |  |  | COc1ccc(CNC(=O)C2C(=O)N(O)C(=O)c3ccccc32)cc1 (stereo not given) | 118 | 17.6 | 6.7
19 | 0.673 | 0.296 |  |  |  | 0.13 |  |  |  | O=C(NCCc1ccc(O)c(O)c1)C1C(=O)N(O)C(=O)c2ccccc21 (stereo not given) | 63 | > 63 | 
